Results reported in ChEMBL document CHEMBL4425098, “Thiolactomycin-Based Inhibitors of Bacterial β-Ketoacyl-ACP Synthases with in Vivo Activity” (J Med Chem, 2016).
≈ marks a conversion by molar mass, not a printed value. Calls of active or inactive are those of the source. No cut-off for these calls is given here.

Key:
[1] = Binding affinity to Mycobacterium tuberculosis wild type FabB expressed in Mycobacterium smegmatis MC2 155 by intrinsic tryptophan fluorescence quenching-based fluorimetric method
Procedure, shortened: (§1)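 Kd by quenching of intrinsic tryptophan fluorescence (excitation 280 nm, emission 337 nm). Inhibitor stocks in DMSO or buffer were titrated into 1 μM His-tag-purified enzyme in 50 mM Tris-HCl, 150 mM NaCl, 1 mM DTT, pH 8.5. mtFabB was expressed in M. smegmatis MC²155; saFabF was expressed in E. coli BL21(DE3) pLysS.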

[2] = tested on: Mycobacterium tuberculosis; assay: Antibacterial activity against Mycobacterium tuberculosis H37Rv after 6 days by Alamar blue dye-based colorimetric assay; type: functional; conditions: 144 h
Procedure, shortened: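 M. tuberculosis H37Rv grown to early-mid log phase in Middlebrook 7H9 with 10% OADC and 0.05% Tween 80, added to 1:2 serial compound dilutions, and grown for 6 days at 37°C. Alamar blue then added for a further 24 h. MIC taken as the concentration preventing visible growth and Alamar blue reduction in all replicates.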

Francisella tularensis = assay: Antibacterial activity against Francisella tularensis LVS after 18 to 24 hrs by Alamar blue dye-based colorimetric assay; type: functional
Staphylococcus aureus [3] = assay: Antibacterial activity against methicillin-sensitive Staphylococcus aureus RN4220 after 18 to 24 hrs by Alamar blue dye-based colorimetric assay; type: functional
Procedure, shortened: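 Two-fold serial dilutions from 512 down to 0.25 μg/mL in CAMHB (microbroth dilution); incubated 37 °C for 18–24 h, then Alamar Blue added for a further 4 h. Absorbance read at 570 and 600 nm; percent growth reduction plotted against concentration, MIC90 from non-linear regression; growth and MICs confirmed by optical density.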

Staphylococcus aureus [4] = assay: Antibacterial activity against methicillin-resistant Staphylococcus aureus BAA 1762 after 18 to 24 hrs by Alamar blue dye-based colorimetric assay; type: functional
[5] = tested on: Mycobacterium tuberculosis; assay: Binding affinity to Mycobacterium tuberculosis wild type FabB expressed in Mycobacterium smegmatis MC2 155 by WaterLOGSY-based competition assay
Yersinia pestis = assay: Antibacterial activity against Yersinia pestis A1122 after 18 to 24 hrs by Alamar blue dye-based colorimetric assay; type: functional
[6] = tested on: Burkholderia pseudomallei; assay: Antibacterial activity against Burkholderia pseudomallei after 18 to 24 hrs by Alamar blue dye-based colorimetric assay; type: functional
[7] = biological target: T1, 3-oxoacyl-[acyl-carrier-protein] synthase 2 (Staphylococcus aureus, UniProt Q5TKS0); assay: Binding affinity to Staphylococcus aureus wild type FabF expressed in Escherichia coli BL21 (DE3) PlysS cells by intrinsic tryptophan fluorescence quenching-based fluorimetric method
T1 sequence (Q5TKS0 whole entry): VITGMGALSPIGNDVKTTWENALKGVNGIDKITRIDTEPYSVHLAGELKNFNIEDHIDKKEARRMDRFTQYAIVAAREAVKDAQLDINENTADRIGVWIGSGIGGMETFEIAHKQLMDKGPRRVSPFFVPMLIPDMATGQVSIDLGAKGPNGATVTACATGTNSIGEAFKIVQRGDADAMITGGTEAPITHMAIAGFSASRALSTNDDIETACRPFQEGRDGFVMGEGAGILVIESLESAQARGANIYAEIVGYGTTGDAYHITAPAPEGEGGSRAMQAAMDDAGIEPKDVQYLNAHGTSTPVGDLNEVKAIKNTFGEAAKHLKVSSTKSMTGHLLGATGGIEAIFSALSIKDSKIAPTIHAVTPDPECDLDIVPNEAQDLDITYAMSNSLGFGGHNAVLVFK

[8] = biological target: 3-oxoacyl-[acyl-carrier-protein] synthase 2 (Staphylococcus aureus, UniProt Q5TKS0, C165Q); assay: Binding affinity to Staphylococcus aureus FabF C165Q mutant expressed in Escherichia coli BL21 (DE3) PlysS cells by intrinsic tryptophan fluorescence quenching-based fluorimetric method; procedure, shortened: as §1
Staphylococcus aureus [9] = assay: Antibacterial activity against methicillin-resistant Staphylococcus aureus BAA 1762 infected in Swiss Webster mouse assessed as survival time at 100 mg/kg, sc administered 1 and 25 hrs post infection measured twice a day for 5 days; type: functional
Procedure, shortened: (§2)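 Mice made neutropenic with cyclophosphamide 4 days and 1 day before infection. MRSA BAA 1762 was given IP as 0.5 mL of 5×10⁷ cells/mL in BHI. Analogues in water/ethanol, or vancomycin in water, were dosed SC at 100 mg/kg/inj at 1 and 25 h post infection. Survival was checked every 12 h for 5 days, n=6–7 per group. Average survival time was compared with vehicle by one-tailed t test.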

Staphylococcus aureus [10] = assay: Antibacterial activity against methicillin-resistant Staphylococcus aureus BAA 1762 infected in sc dosed Swiss Webster mouse assessed as increase in survival rate administered 1 and 25 hrs post infection measured twice a day for 5 days; type: functional; conditions: BAA 1762, sc; procedure, shortened: as §2
Klebsiella pneumoniae = assay: Antibacterial activity against Klebsiella pneumoniae KPC2ST258 infected in Swiss Webster mouse assessed as survival time at 100 mg/kg, sc administered 1, 12 and 24 hrs post infection measured every 12 hrs for 7 days; type: functional
Procedure, shortened: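 K. pneumoniae KPC2ST258 was given IP as 5×10⁶ cfu in BHI broth. Drugs in saline/PEG400/ethanol (40/20/40) were injected SC at 100 mg/kg/inj at 1, 12 and 24 h post infection. Mice were checked every 12 h for 7 days, n=8–10 per group. Average survival time was compared with vehicle by one-tailed t test.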

Staphylococcus aureus [11] = assay: Antibacterial activity against methicillin-resistant Staphylococcus aureus BAA 1762 infected in Swiss Webster mouse assessed as increase in survival rate at 100 mg/kg, sc administered 1 and 25 hrs post infection measured twice a day for 5 days relative to vehicle-treated control; type: functional, organism-based; procedure, shortened: as §2

Row | Structure (SMILES) | Ki [1] [µM] | MIC90 [2] [µg/mL] | MIC90 (Francisella tularensis) [µg/mL] | MIC90 (Staphylococcus aureus [3]) [µg/mL] | MIC90 (Staphylococcus aureus [4]) [µg/mL] | Activity [5] | MIC90 (Yersinia pestis) [µg/mL] | Activity [6] | Kd [7] [µM] | Kd [8] [µM] | MSD (Staphylococcus aureus [9]) [days] | ED50 (Staphylococcus aureus [10]) [mg/kg] | MSD (Klebsiella pneumoniae) [days] | Activity (Staphylococcus aureus [11])
1 | C=C/C(C)=C/[C@@]1(C)SC(=O)C=C1OCC(=O)NCCNC(=O)OC(C)(C)C | > 200 | > 100 | 54 (≈ 136 µM) | > 64 | > 64 | inactive |  |  |  |  |  |  |  | 
2 | C=C/C(C)=C/[C@@]1(C)SC(=O)C=C1OCC(=O)NCCn1cc(CNC(=O)c2ccc(NS(=O)(=O)c3ccc(F)cc3)cc2)nn1 |  | > 100 | > 256 | > 64 | > 64 | inactive |  |  |  |  |  |  |  | 
3 | C=C/C(C)=C/[C@@]1(C)SC(=O)C=C1O |  | > 100 | 124 (≈ 632 µM) | 150 (≈ 764 µM) | 100 (≈ 509 µM) | inactive | 250 (≈ 1270 µM) | inactive |  |  |  |  |  | 
4 | C=C/C(C)=C/[C@@]1(C)SC(=O)C(C(=O)CCCCCCCCCCCCCCC)=C1O |  | 100 (≈ 230 µM) | 3.9 (≈ 8.97 µM) | 0.5 (≈ 1.15 µM) | 1 (≈ 2.3 µM) |  | > 250 | inactive | > 200 |  |  |  |  | 
5 | C=C/C(C)=C/[C@@]1(C)SC(=O)C(CCCCn2cc(CNC(=O)c3ccc(NS(=O)(=O)c4ccc(F)cc4)cc3)nn2)=C1O |  | 100 (≈ 160 µM) | 250 (≈ 400 µM) | > 64 | > 100 |  | > 250 |  |  |  |  |  |  | 
6 | C=C/C(C)=C/[C@@]1(C)SC(=O)C(C(=O)C(F)(F)F)=C1O |  | 100 (≈ 342 µM) | 98.1 (≈ 336 µM) | > 64 | 64 (≈ 219 µM) |  | > 250 | inactive | 58.4 | 56.2 | 3 | 125 | 5.1 | 
7 | C=C/C(C)=C/[C@@]1(C)SC(=O)C(CCCCN=[N+]=[N-])=C1O |  | 100 (≈ 341 µM) | 15.3 (≈ 52.1 µM) | > 64 | > 100 |  | > 250 |  | 107 |  |  |  |  | 
8 | C=C/C(C)=C/[C@@]1(C)SC(=O)C(C(=O)CCC)=C1O |  | 100 (≈ 375 µM) | 1.8 (≈ 6.76 µM) | 16 (≈ 60.1 µM) | 32 (≈ 120 µM) |  | > 250 | inactive |  |  |  |  |  | 
9 | C=C/C(C)=C/[C@@]1(C)SC(=O)C(C(C)=O)=C1O |  | 12.5 (≈ 52.5 µM) | 8.8 (≈ 36.9 µM) | 64 (≈ 269 µM) | 32 (≈ 134 µM) |  | > 250 | inactive | 14.2 | 11.9 |  |  | 4.6 | Active
10 | C=C/C(C)=C/[C@@]1(C)SC(=O)C=C1OCC(=O)NCCn1cc(CNC(=O)[C@H](O)C(C)(C)CO)nn1 |  | 100 (≈ 197 µM) | 159 (≈ 313 µM) | > 64 | > 64 | inactive |  |  |  |  |  |  |  | 
11 | C=C/C(C)=C/[C@@]1(C)SC(=O)C=C1OCC(=O)NCCN=[N+]=[N-] |  | > 100 | 39 (≈ 121 µM) | > 64 | > 64 | inactive |  |  |  |  |  |  |  | 
12 | C=C/C(C)=C/[C@@]1(C)SC(=O)C(CCCN=[N+]=[N-])=C1O |  | 100 (≈ 358 µM) | 23.6 (≈ 84.5 µM) | > 64 | > 100 |  | > 250 |  |  |  |  |  |  | 
13 | C=C/C(C)=C/[C@@]1(C)SC(=O)C(C(=O)CCCCCN=[N+]=[N-])=C1O |  |  |  | 16 (≈ 47.7 µM) | 16 (≈ 47.7 µM) |  |  |  |  |  |  |  |  | 
14 | C=C/C(C)=C/[C@@]1(C)SC(=O)C(CCCCc2ccc(F)cc2)=C1O |  | > 100 | 3.1 (≈ 8.95 µM) | > 64 | 75 (≈ 216 µM) |  | > 250 | inactive |  |  |  |  |  | 
